Data set [1] in a line: Permeability in human Caco2 cells. Type of data set: ADME, cell-based. Conditions: Caco-2, read-out: permeability.
A further data set relates to THP-1. As to the kind of experiment: Inhibition of LPS-induced TNFalpha production in human THP1 cells pre-incubated for 30 mins before LPS challenge measured 3 hrs after LPS addition.
Data set [2] can be described thus: Protein binding in human plasma. The following applies: read-out: PPB (converted). The class given is ADME, cell-free.
The target in data set [3] is Serine/threonine-protein kinase 3 (Homo sapiens, UniProt Q13188). As to the kind of experiment: Inhibition of MST2 (unknown origin).
Data set [4] addresses Vascular endothelial growth factor receptor 2 (Homo sapiens, UniProt P35968). As to the kind of experiment: Inhibition of KDR (unknown origin).
The target of data set [5] is Mitogen-activated protein kinase 1 (Homo sapiens, UniProt P28482). The experiment in a line: Inhibition of ERK2 (unknown origin).
Data set [6] concerns the target Serine/threonine-protein kinase Nek2 (Homo sapiens, UniProt P51955). As to the kind of experiment: Inhibition of NEK2 (unknown origin).
In data set [7] the target is Ribosomal protein S6 kinase alpha-3 (Homo sapiens, UniProt P51812). The experiment in a line: Inhibition of RSK2 (unknown origin).
The target of data set [8] is Interleukin-1 receptor-associated kinase 4 (Homo sapiens, UniProt Q9NWZ3). The experiment in a line: Inhibition of IRAK4 (unknown origin).
Data set [9] has as its target Tyrosine-protein kinase Lck (Homo sapiens, UniProt P06239). As to the kind of experiment: Inhibition of LCK (unknown origin).
Data set [10] has as its target Cyclin-dependent kinase 2 (Homo sapiens, UniProt P24941). As to the kind of experiment: Inhibition of CDK2 (unknown origin).
The target in data set [11] is Tyrosine-protein kinase JAK2 (Homo sapiens, UniProt O60674). The experiment in a line: Inhibition of JAK2 (unknown origin).
Data set [12] concerns the target Protein kinase C alpha type (Homo sapiens, UniProt P17252). As to the kind of experiment: Inhibition of PKCA (unknown origin).
Data set [13] addresses Casein kinase I isoform delta (Homo sapiens, UniProt P48730). As to the kind of experiment: Inhibition of CSNK1D (unknown origin).
Data set [14] addresses RAC-alpha serine/threonine-protein kinase (Homo sapiens, UniProt P31749). As to the kind of experiment: Inhibition of AKT1 (unknown origin).
Data set [15] addresses Insulin-like growth factor 1 receptor (Homo sapiens, UniProt P08069). As to the kind of experiment: Inhibition of IGF1R (unknown origin).
The target in data set [16] is Glycogen synthase kinase-3 beta (Homo sapiens, UniProt P49841). The experiment in a line: Inhibition of GSK3B (unknown origin).
Data set [17] concerns the target Receptor-type tyrosine-protein kinase FLT3 (Homo sapiens, UniProt P36888). As to the kind of experiment: Inhibition of FLT3 (unknown origin).
For data set [18], the target named is Testis-specific serine/threonine-protein kinase 2 (Homo sapiens, UniProt Q96PF2). As to the kind of experiment: Inhibition of TSSK2 (unknown origin).
For data set [19], the target named is Calcium/calmodulin-dependent protein kinase type IV (Homo sapiens, UniProt Q16566). The experiment in a line: Inhibition of CAMK4 (unknown origin).
In data set [20] the target is Hepatocyte growth factor receptor (Homo sapiens, UniProt P08581). As to the kind of experiment: Inhibition of MET (unknown origin).
Data set [21] can be described thus: AUC (0 to 6 hrs) in Sprague-Dawley rat at 10 mg/kg, po. Type of data set: ADME, organism-based. More on the design: time < 6 hr, dose 10 mg/kg, route oral. Conditions: plasma. In outline:
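Sprague–Dawley rats were dosed orally with the compound in 20% HPBCD vehicle. AUC was calculated over 0 to 6 h.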

Data set [22] addresses T1, MAP kinase-activated protein kinase 2 (Homo sapiens, UniProt P49137). The experiment in a line: Inhibition of MK2 in human THP1 cells assessed as reduction in LPS-induced HSP27 Ser78 phosphorylation after 60 mins. Type of data set: cell-based, THP-1.
Target sequence in this assay (P49137 whole entry): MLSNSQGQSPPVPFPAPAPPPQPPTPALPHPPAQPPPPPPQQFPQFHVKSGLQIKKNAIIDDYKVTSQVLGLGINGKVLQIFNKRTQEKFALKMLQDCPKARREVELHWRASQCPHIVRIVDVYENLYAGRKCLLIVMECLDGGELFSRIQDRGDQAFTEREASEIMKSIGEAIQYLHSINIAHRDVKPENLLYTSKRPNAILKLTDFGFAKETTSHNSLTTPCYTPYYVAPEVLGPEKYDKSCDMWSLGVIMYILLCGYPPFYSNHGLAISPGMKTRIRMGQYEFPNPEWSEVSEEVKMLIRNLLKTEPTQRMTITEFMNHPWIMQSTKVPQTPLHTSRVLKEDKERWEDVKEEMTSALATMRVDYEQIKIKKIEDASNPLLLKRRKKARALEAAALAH
Data set [23] has as its target T1, MAP kinase-activated protein kinase 2. The experiment in a line: Non-ATP competitive inhibition of MK2 (unknown origin) incubated for 30 mins in presence of 1 uM and 100 uM ATP by MK2 IMAP assay. In outline: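 Inhibitor, ATP and MK2 (final 50 pM) were preincubated 30 min. TAMRA-labelled peptide (final 100 nM) was added for 30 min; final DMSO was 1%. Progressive binding reagent stopped the reaction (30 min); read at ex 530/em 580 nm. Values are means of duplicates or triplicates.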
Target sequence in this assay (P49137 whole entry, looked up): as the sequence (P49137 whole entry) above

Data set [24] has the same target. As to the kind of experiment: Inhibition of MK2 (unknown origin) incubated for 30 mins by MK2 IMAP assay.
Target sequence in this assay (P49137 whole entry): as above
For data set [25], the target named is Inhibitor of nuclear factor kappa-B kinase subunit beta (Homo sapiens, UniProt O14920). As to the kind of experiment: Inhibition of IKKB (unknown origin).
A further data set has as its target Ephrin type-B receptor 4 (Homo sapiens, UniProt P54760). The experiment in a line: Inhibition of EPHB4 (unknown origin).
Data set [26] has as its target Rho-associated protein kinase 2 (Homo sapiens, UniProt O75116). The experiment in a line: Inhibition of ROCK2 (unknown origin).
Data set [27] concerns the target Serine/threonine-protein kinase PLK3 (Homo sapiens, UniProt Q9H4B4). As to the kind of experiment: Inhibition of PLK3 (unknown origin).
Data set [28] has as its target Serine/threonine-protein kinase Chk1 (Homo sapiens, UniProt O14757). The experiment in a line: Inhibition of CHK1 (unknown origin).
For data set [29], the target named is Epidermal growth factor receptor (Homo sapiens, UniProt P00533). The experiment in a line: Inhibition of EGFR (unknown origin).

This is an account of results in ChEMBL document CHEMBL3351352, “Discovery of a novel series of potent MK2 non-ATP competitive inhibitors using 1,2-substituted azoles as cis-amide isosteres” (Bioorg Med Chem Lett, 2014).

Active and inactive are the calls of the source. The rule behind the calls is not given here.

As usually defined, the IC50 is the concentration that gives 50% inhibition. Broadly, the AUC(0-t) is the area under the concentration-time curve up to a stated or last time point.

Chain of Ribosomal protein S6 kinase alpha-3 (P51812 whole entry): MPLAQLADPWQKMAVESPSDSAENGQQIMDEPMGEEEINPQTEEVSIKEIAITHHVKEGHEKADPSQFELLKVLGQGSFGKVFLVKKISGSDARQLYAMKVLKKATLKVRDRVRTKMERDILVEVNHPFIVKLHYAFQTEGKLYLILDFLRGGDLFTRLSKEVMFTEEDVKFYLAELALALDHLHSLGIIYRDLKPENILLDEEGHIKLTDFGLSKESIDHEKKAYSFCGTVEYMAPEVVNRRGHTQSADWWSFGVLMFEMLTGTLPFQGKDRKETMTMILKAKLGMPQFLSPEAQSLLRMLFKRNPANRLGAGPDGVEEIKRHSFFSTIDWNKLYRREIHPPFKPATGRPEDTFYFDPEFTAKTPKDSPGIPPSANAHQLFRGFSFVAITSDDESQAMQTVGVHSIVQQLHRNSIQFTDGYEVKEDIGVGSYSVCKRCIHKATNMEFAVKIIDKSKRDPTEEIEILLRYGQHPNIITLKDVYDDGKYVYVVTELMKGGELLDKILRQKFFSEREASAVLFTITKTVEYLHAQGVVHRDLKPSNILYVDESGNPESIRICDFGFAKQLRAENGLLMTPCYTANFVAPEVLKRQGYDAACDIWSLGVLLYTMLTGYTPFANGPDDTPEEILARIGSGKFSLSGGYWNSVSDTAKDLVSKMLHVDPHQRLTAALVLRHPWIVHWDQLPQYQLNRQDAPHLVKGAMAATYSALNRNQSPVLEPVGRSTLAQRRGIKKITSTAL
Chain of Tyrosine-protein kinase Lck (P06239 whole entry): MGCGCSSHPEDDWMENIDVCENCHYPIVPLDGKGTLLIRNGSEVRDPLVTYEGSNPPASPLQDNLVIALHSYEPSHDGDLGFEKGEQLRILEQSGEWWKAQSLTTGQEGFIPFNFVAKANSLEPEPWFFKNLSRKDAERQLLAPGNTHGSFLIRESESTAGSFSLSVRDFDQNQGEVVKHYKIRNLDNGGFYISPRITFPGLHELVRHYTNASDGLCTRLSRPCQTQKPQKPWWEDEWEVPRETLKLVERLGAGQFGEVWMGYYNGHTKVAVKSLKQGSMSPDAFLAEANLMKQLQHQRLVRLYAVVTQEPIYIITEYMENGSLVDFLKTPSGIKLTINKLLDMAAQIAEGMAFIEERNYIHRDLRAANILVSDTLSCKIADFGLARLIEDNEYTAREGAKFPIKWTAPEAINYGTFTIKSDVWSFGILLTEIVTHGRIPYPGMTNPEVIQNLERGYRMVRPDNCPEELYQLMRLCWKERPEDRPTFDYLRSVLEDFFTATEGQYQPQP
Chain of Tyrosine-protein kinase JAK2 (O60674 whole entry): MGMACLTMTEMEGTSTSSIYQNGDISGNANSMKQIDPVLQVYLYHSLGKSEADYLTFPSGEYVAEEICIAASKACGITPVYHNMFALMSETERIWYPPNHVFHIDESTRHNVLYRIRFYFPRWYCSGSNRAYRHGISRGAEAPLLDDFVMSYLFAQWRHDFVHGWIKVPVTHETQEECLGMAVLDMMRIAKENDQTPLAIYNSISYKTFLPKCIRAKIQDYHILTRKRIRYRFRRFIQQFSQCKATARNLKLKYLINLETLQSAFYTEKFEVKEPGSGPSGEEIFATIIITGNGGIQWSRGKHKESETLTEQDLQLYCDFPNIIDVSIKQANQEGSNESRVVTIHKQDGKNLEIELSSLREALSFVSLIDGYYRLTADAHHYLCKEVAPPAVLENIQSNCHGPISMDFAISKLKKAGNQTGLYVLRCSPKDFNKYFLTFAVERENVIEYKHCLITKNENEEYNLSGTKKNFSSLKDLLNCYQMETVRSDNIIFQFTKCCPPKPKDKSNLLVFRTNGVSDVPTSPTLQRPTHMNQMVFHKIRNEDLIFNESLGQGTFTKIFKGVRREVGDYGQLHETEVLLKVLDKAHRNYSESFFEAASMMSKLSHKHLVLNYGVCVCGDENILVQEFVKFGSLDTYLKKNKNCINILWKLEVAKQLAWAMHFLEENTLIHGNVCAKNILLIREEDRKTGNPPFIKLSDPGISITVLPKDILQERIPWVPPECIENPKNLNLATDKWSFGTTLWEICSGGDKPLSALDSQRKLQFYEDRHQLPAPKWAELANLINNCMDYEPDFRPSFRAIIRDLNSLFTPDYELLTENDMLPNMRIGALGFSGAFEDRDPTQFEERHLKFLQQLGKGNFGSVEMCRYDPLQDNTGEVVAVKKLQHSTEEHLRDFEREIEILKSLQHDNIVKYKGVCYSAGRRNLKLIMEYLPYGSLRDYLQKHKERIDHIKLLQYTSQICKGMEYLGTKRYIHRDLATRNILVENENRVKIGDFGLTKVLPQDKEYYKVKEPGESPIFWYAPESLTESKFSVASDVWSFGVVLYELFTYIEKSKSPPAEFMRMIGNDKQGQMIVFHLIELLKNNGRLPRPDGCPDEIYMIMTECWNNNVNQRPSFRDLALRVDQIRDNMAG
Chain of Mitogen-activated protein kinase 1 (P28482 whole entry): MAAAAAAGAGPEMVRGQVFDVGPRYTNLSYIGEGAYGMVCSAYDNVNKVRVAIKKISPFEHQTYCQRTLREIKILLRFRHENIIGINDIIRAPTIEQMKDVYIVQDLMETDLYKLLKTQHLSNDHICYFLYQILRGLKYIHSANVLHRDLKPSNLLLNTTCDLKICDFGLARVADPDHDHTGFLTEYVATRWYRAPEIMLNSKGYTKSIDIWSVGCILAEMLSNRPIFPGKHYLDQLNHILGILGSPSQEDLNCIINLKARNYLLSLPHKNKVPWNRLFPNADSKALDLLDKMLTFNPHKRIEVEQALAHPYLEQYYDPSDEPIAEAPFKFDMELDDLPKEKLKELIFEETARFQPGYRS
Chain of Hepatocyte growth factor receptor (P08581 whole entry): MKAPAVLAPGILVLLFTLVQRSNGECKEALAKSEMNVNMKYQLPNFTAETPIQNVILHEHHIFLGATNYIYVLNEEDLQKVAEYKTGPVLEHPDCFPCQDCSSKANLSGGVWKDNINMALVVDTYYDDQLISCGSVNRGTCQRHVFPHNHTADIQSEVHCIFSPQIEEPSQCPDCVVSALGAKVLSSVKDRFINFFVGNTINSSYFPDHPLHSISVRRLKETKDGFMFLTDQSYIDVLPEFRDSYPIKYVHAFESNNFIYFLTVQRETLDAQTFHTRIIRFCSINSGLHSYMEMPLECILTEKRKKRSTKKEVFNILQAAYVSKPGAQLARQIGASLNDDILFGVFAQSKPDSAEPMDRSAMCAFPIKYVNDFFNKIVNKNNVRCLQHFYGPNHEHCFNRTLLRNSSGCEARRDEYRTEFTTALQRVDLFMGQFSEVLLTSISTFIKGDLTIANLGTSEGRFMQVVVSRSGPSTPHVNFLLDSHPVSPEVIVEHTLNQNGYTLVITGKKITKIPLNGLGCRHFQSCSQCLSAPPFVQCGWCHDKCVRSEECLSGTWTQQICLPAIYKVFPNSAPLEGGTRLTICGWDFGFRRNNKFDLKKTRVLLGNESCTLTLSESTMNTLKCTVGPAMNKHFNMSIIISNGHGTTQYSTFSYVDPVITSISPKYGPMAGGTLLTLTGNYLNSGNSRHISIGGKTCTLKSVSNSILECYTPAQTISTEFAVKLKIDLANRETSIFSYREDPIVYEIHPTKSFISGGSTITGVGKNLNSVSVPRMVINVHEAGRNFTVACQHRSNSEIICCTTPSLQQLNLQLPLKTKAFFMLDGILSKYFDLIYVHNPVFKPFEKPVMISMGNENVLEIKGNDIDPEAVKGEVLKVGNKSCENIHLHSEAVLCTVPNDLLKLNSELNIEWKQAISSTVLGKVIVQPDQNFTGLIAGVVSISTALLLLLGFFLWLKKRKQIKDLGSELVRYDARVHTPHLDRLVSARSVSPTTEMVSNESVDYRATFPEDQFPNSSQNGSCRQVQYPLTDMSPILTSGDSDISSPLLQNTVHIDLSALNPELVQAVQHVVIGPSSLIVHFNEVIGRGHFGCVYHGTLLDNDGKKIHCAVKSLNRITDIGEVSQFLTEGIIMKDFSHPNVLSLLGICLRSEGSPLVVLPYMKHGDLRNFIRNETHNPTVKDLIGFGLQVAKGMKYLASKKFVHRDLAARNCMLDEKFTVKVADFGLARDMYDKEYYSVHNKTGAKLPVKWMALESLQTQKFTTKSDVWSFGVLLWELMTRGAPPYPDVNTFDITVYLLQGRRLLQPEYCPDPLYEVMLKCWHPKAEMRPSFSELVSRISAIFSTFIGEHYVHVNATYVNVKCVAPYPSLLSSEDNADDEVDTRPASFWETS
Chain of Casein kinase I isoform delta (P48730 whole entry, canonical isoform): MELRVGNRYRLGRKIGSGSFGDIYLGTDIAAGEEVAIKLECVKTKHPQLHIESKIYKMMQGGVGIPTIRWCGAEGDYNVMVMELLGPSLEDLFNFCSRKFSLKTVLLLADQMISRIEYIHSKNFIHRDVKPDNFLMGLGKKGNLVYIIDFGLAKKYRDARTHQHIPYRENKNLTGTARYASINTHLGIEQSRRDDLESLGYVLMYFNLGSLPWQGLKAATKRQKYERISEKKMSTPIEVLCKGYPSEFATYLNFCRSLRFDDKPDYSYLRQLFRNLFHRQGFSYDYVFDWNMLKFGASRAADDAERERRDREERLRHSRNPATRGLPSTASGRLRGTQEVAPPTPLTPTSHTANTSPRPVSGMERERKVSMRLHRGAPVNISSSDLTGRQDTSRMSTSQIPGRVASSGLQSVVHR

In the case of `O=C1c2oc(-c3ccc(Cl)cc3)cc2Cc2cc(N3CCNCC3)ccc2N1Cc1ccccc1-c1cncnc1`, in data set [1], the Papp is below 0.1 ×10⁻⁶ cm/s. In addition, the IC50 with THP-1 came to 1.49 µM. Further, the fraction unbound in [2] was 0.016.
In the case of `Clc1ccc(-c2ccc(-c3nccn3-c3ccc(N4CCNCC4)cc3)o2)cc1`, the half-maximal inhibitory concentration (IC50) in data set [3], in [4], in [5], in [6], in data set [7] and in [8] was above 30 µM throughout. In addition, the 50% inhibitory concentration (IC50) is above 30 µM in data set [9]; above 30 µM in data set [10]; above 30 µM in data set [11]; above 30 µM in data set [12]; above 30 µM in [13]; above 15 µM in data set [14]. For the same compound, the IC50 in data set [15], in data set [16], in [17], in data set [18], in data set [19] and in data set [20] was above 30 µM each time. For the same compound, the half-maximal inhibitory concentration (IC50) in data set [22] is 2.14 µM; in data set [24] it was 0.0255 µM; with THP-1, 0.8 µM; in [25], above 30 µM; at Ephrin type-B receptor 4 it was above 30 µM; in [26] it was above 20 µM. Besides, the IC50 in data set [27], in data set [28] and in [29] was above 30 µM each time. In addition, the Papp in data set [1] worked out at 5 ×10⁻⁶ cm/s. This compound yielded an area under the curve AUC(0-t) at 6 h in [21] of 13.3 µM·h. The inhibition result in data set [23] is “Active”. Also, the fraction unbound in data set [2] is 0.028.
